Assay: Toxicity liver stage against HepG2, at 10uM
Type: cell-based
Set-up: test concentration 10 uM, cell line HepG2-A16-CD81EGFP
Details: human, HepG2-A16-CD81EGFP cells; read-out: INHIBITION
How it was run: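 Uninfected HepG2-A16-CD81EGFP cells, 3 × 10^3 per well, 1536-well, plated on prespotted compound at 10 μM final, parasite-free screening media added to match infected plates; puromycin 10 μM positive, DMSO 0.5% negative; run in parallel with 48 h PbLuc assay at 37 °C, 5% CO2; viability by CellTiter-Glo luminescence, normalized to controls.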

| SMILES | cytotoxicity at 10 µM [%] |
| --- | --- |
| Cc1ccccc1C(N)c1ccncc1 (stereo not given) | -0.871 |
| CC(C)NC(=O)O[C@H]1COCCN(c2nc3ccccc3s2)C1 | -1.27 |
| O=C1N[C@@H]2CCN(C(=O)C3CC3)[C@@H]2C(=O)N1c1ccccc1 | 1.44 |
| CC1=C[C@@H](CN2CCOCC2)[C@H](C(C)C)C[C@H]1Cc1nnc(C)o1 | -5.07 |
| COc1cccc(CN2CC(O)CN(C(=O)C3CC3)CC2=O)c1OC (stereo not given) | -11.3 |
| CCN1Cc2ccccc2N(C(=O)C2CCC2)CCC1=O | -3.53 |
| CC(C)(C)n1ncc2c1NC(=O)CC2c1cccs1 (stereo not given) | 3.48 |
| CCOC(=O)CNC(=O)c1cc2n(n1)CCCO2 | 1.43 |
| O=C(c1nnn(-c2ccc(C(F)(F)F)cc2)n1)N1CC(O)C1 | -4.63 |
| Cc1cc(C(O)CCNC(=O)c2ccc(Cl)s2)c(C)o1 (stereo not given) | -1.22 |
| CN1C(=O)CCC12CCN(S(=O)(=O)c1ccccc1)CC2 | -9.75 |
| NC1CCc2c(ccc(=O)n2CC2CC2)C1 (stereo not given) | -4.37 |
| COc1cc(N2CC[C@@H]3O[C@@H](C(=O)NCCN(C)C)C[C@@H]32)ncn1 | 0.588 |
| O=C(N1CCCC1)N1CCOCC2(C1)CN(c1ccccc1)C(=O)CO2 (stereo not given) | 4.77 |
| O=C(C1=CC2(CCNCC2)c2ccccc21)N1CCCC1 | -2.07 |
| CCCN1CCN(C(=O)c2ccc(Cn3cc(Br)cn3)cc2)CC1 | -6.11 |
| Cc1nn(Cn2ccc(C(=O)N3CCCC(C)C3)n2)c(C)c1Cl (stereo not given) | 2 |
| CCCc1nc(NCCCOCC)c2c(n1)c(C)nn2CC | 21.6 |
| CCn1cc(CN2CCN(C(=O)c3cc(C)c(C)s3)CC2)c(C)n1 | 2.07 |
| Cc1cc(C(F)F)nn1C(C)C(=O)NCc1ncc[nH]1 (stereo not given) | 5.46 |
| O=C1NC2(CCc3ccccc31)CCN(C(=O)c1ccncc1)C2 (stereo not given) | 0.84 |
| CS(=O)(=O)N1CCC(c2cncc(Cl)n2)CC1 | 16 |

| SMILES | cytotoxicity at 10 µM [%] |
| --- | --- |
| Cn1ccc(C2CCCCCN2C(=O)c2cccnc2)n1 (stereo not given) | 6.16 |
| Cc1cnc(Nc2cccc(C3CCCN3C(=O)CO)n2)s1 (stereo not given) | -30.6 |
| CC(=O)N1CCCC1c1ccnc(Nc2cncnc2)n1 (stereo not given) | -25.6 |
| Cc1nc(Nc2ncccn2)cc(C2CCCN2C(C)C)n1 (stereo not given) | -17.3 |
| NC(=O)C1CCN(c2ncc(-c3cnccn3)c([C@H]3CCCO3)n2)CC1 | -0.24 |
| COc1cc(CC(=O)Nc2cccc(C(=O)N(C)C)n2)ccc1C | 2.25 |
| O=C(CSc1nnc(N2CCOCC2)s1)NC(=O)Nc1ccccc1 | 4.44 |
| O=C(COC1CCCCC1)Nc1ccn(Cc2ccccn2)n1 | 0.38 |
| CN(CCOc1ccccc1F)S(=O)(=O)CC1CCOCC1 | 6.47 |
| COc1ccc(CN2CCC(C(N)=O)C2)c(Br)c1OC (stereo not given) | 5.15 |
| Cc1cc(S(C)(=O)=O)c(C)c(S(=O)(=O)NC2CCCC2)c1 | 12.8 |
| COc1ccc(CCNC(=O)C2CC2)c(Cl)c1 | -2.43 |
| NC(=O)C1CCCN1CCCc1ccc(Cl)cc1 (stereo not given) | 5.39 |
| CCOCc1ccc(NC(=O)N2CCOC3(CCC3)C2)cc1 | 4.29 |
| Cc1ccc(OCCn2cnc3oc(C)c(C(=O)O)c3c2=O)cc1 | -8.17 |
| CN(Cc1ncnn1C)C(=O)CCCn1ccc2cc(Cl)ccc21 | 14.7 |
| NC(=O)C1CN(C(=O)C2(c3ccc(F)cc3F)CCCC2)CCO1 (stereo not given) | -5.92 |
| CS(=O)(=O)CCNC(=O)c1cc2ccccc2nc1N1CCCC1 | -6.78 |
| Cc1nc(-c2nnc[nH]2)sc1C(=O)N1CCCC1Cn1cccn1 (stereo not given) | 11.8 |
| Cc1cc(NC(=O)N2CCOCC2)nn1-c1cccc(Cl)c1 | -1.57 |
| COC(=O)c1sc2cccc(F)c2c1CNC(=O)C1CCCO1 (stereo not given) | -13.5 |
| CCC(C)C(=O)NCc1c(C)nn(C)c1N1CCCN(C)CC1 (stereo not given) | 4.24 |

| SMILES | cytotoxicity at 10 µM [%] |
| --- | --- |
| COc1cc2nc(NCc3cc(C)on3)nc(N)c2cc1OC | -3.34 |
| CN1CCN(c2nc(-c3cnn(C)c3)cs2)CC1 | -0.186 |
| O=C(Cn1cc(NC(=O)c2ccc(F)cc2F)cn1)NC1CCCC1 | -0.561 |
| CN(Cc1ccsc1)C(=O)CN1CCc2c(ncn2C)C1 | 2.83 |
| CCN(CC(=O)NCCc1nc(C)no1)Cc1ccc(Cl)cc1 | 2.27 |
| O=C(Nc1ccccc1Cn1cncn1)C1CCN(C2CCCCC2)C1 (stereo not given) | -5.14 |
| O=C(Nc1cccn(Cc2ccc(F)cc2)c1=O)c1cnc[nH]1 | 0.0616 |
| CCOc1ccc(NC2CCN(C3CC3)C2=O)cn1 (stereo not given) | -0.387 |
| CCc1sc(-c2nnc(CNC(C)Cn3cccn3)o2)cc1C (stereo not given) | 0.749 |
| O=C(c1[nH]nc2c1CCCC2)N1CCC(OCCN2CCCCC2)C1 (stereo not given) | -4.52 |
| O=C1CCC(C(=O)Nc2ccc(=O)n(Cc3ccccc3Cl)c2)N1 (stereo not given) | -1.36 |
| Cc1c(C2NC3(CCCC3)C(=O)N2CC2CC2)cc(C#N)n1C (stereo not given) | -1.99 |
| Cc1ncsc1CN(C)C(=O)CC1CCOc2ccccc21 (stereo not given) | 20.2 |
| O=C(CN1CCN(C(=O)c2cccc(-c3ccoc3)c2)CC1)C1CC1 | 0.504 |
| Cc1cc(NC(=O)CN2CCc3nn(C)c(=O)cc3C2)on1 | -1.45 |
| Cc1nc(C2CCCN(C(=O)c3sccc3C3CC3)C2)no1 (stereo not given) | -3.74 |
| Cc1cc(F)c(S(=O)(=O)NCCCN2CCC(O)CC2)cc1F | -25.9 |
| O=C1CCCN1Cc1nnc2n1CCCN(C(=O)c1ccco1)C2 | 8.3 |
| CCS(=O)(=O)N1CCc2c(cnc(-c3cccnc3)c2C(=O)O)C1 | 2.66 |
| CN(C)CCN1CCC2(CC1)CN(c1cccnc1)C(=O)CO2 | 1.7 |
| COc1cc(C)ccc1C(=O)N1C[C@@H](CN(C)CCO)[C@@H](CO)C1 | 1 |
| Cc1cc(N2CCCC(N(C)C)C2)n2nc(C)cc2n1 (stereo not given) | -53.5 |

| SMILES | cytotoxicity at 10 µM [%] |
| --- | --- |
| COCC1CCN(S(=O)(=O)N2C[C@@H](C)[C@](O)(C3CC3)C2)CC1 | 0.23 |
| COC[C@]1(O)CCN(Cc2c[nH]c(CC3CCCC3)n2)CC1(C)C | 17.7 |
| COc1ccc2[nH]nc(CN3CCC(C(=O)N4CCCCC4)CC3)c2c1 | -2.03 |
| O=C1CCN(C(=O)c2csc(-c3ccc(C(F)(F)F)cc3)n2)CCN1 | -12.3 |
| CCC(Nc1nc(CCN)nc2ccccc12)c1cc(C)ccn1 (stereo not given) | -12.9 |
| O=C(O)c1cc(-c2ccncc2F)cc(S(=O)(=O)N2CCCCCC2)c1 | -0.2 |
| Cc1nc(CC2CCN(C(=O)C(c3ccccc3C)N(C)C)CC2)no1 (stereo not given) | 4.66 |
| OCC1(CC2CC2)CCCN(Cc2cnc(C3CCCCC3)nc2)C1 (stereo not given) | -9.2 |
| O=C(Nc1ccc(-c2cscn2)cc1)C1CCCN(Cc2ccon2)C1 (stereo not given) | 0.414 |
| CCC(CO)N(Cc1ccccn1)C(=O)c1ccc(C)c(Cl)c1 (stereo not given) | -0.054 |
| Cc1nn(C)c(C)c1-c1c(-c2ccccc2)ncn1[C@H](CO)C(=O)O | -2.34 |
| CN(CCCc1nccn1C)C(=O)C1CCN(C(=O)C2CCCC2)CC1 | -15.3 |
| CC(C)Cc1ncc2c(n1)CN(C(=O)c1ccc(Cn3ccnc3)o1)C2 | 3.09 |
| CC(c1cccc(-c2ncc(C#N)c(N)n2)c1)N(C)C (stereo not given) | -7.3 |
| CC(C)CCN1CC2(CCCN(C(=O)NCc3cccs3)C2)CCC1=O (stereo not given) | -11.9 |
| CCC(NC(=O)c1cc(CC(C)C)nn1C)c1cc(C)ccn1 (stereo not given) | -138 |
| Cn1ccnc1SCCNc1nccc(C(F)(F)F)n1 | -51 |
| Cc1cc(C(=O)N2CCCCC2)ccc1NS(C)(=O)=O | -1.4 |
| CC(C)[C@@H](C)NC(=O)N1CCn2nc(C(=O)NCCN(C)C)cc2C1 | 2.62 |
| CCn1c(C)cc(C(=O)N2CCCC(C(=O)c3nccn3C)C2)c1C (stereo not given) | 6.27 |
| CCN1CCN(C(=O)c2cc(-c3ccc(C)o3)n[nH]2)[C@H]2CS(=O)(=O)C[C@H]21 | -4.25 |
| CN(Cc1cn(CC2CCNCC2)nn1)CC1CCCCO1 (stereo not given) | -1.9 |

| SMILES | cytotoxicity at 10 µM [%] |
| --- | --- |
| CCn1c(C2CCCN(Cc3nccn3CCOC)C2)nn(C)c1=O (stereo not given) | 7.3 |
| Cc1cnn(CC(C)NCC(=O)NCCOc2ccccc2)c1 (stereo not given) | 1.36 |
| Cc1nccn1C1CCCN(C(=O)c2ccc3c(c2)CCC3)C1 (stereo not given) | -13.8 |
| CN(C)S(=O)(=O)c1ccc(CN2CCCC2c2ccsc2)o1 (stereo not given) | -8.72 |
| Cc1nn(C)c(C)c1C1CCCN1CC(=O)Nc1cc(C(C)C)no1 (stereo not given) | 2.07 |
| CN(C)c1cc(CNc2ccc(S(=O)(=O)C(C)(C)C)nc2)ccn1 | -7.33 |
| Cc1ccc(C(=O)N2CCC(Oc3c(C)cccc3C)CC2)c(=O)[nH]1 | -2.51 |
| Cc1nn(C)c(Cl)c1C1CCCN1Cc1ccc(C(N)=O)cc1 (stereo not given) | -3.69 |
| CC(C)(O)CN1CCN(C(=O)c2ccc3c(c2)COC3)CC1 | -0.644 |
| N#Cc1cccc(OCCN2CCn3c(nnc3C3CC3)C2)c1 | -7 |
| CN(C(=O)Cc1ccc(F)cc1)C1CCN(c2ccccn2)CC1 | -15.8 |
| CC(NC(=O)N1CCN(c2ccccc2O)CC1)c1nncn1C (stereo not given) | -6.01 |
| Cc1cn2c(n1)CCC(NC(=O)c1cc(C3CC3)[nH]n1)C2 (stereo not given) | -16.9 |
| CC(C)CCOCCNC(=O)Nc1cc(C(F)(F)F)c[nH]c1=O | -1.72 |
| Cc1cc(NC(=O)NCC(O)c2ccc(Cl)cc2Cl)n(C)n1 (stereo not given) | -5.38 |
| Cc1[nH]nc2ncc(C(=O)N3CCN(CC(C)O)CC3)cc12 (stereo not given) | -1.73 |
| Cn1cc(C2CC(=O)NC23CCN(Cc2cccc(F)c2)CC3)cn1 (stereo not given) | 7.13 |
| CC(C)N1CCc2[nH]nc(C(=O)N3CCOCC3)c2C1 | -1.6 |
| CC[C@@H]1N(C)CCC[C@]12CCC(=O)N2Cc1ccncc1 | 3.67 |
| Cc1cccc(N2CCC3(CCCN(C(=O)c4cccnc4)C3)CC2)n1 | 3.77 |
| N#CC1(C(=O)N2C[C@@H]3CC[C@H]2CN(Cc2cscn2)C3)CCOCC1 | 2.39 |
| CC(C)CS(=O)(=O)N1C[C@@H]2C[C@H](C(=O)N3CCN(C)CC3)[C@H](C1)O2 | 0.508 |
